Experimental findings from ChEMBL document CHEMBL1777725, “New class of potent antitumor acylhydrazone derivatives containing furan” (Eur J Med Chem, 2010) are described below.

By pIC50 is commonly meant the negative decadic logarithm of the IC50, by convention in mol/L. Read a high pIC50 as a small IC50.

pIC50: −log10 of the molar value.

One assay concerns HL-60. Description: Growth inhibition of human HL60 cells at 10 uM after 48 hrs by MTT assay. The assay is classed as functional. The settings on record: HL-60, 48 h, read-out: GI. The essentials:
(§1)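 Exponentially growing cells at 1–2.5 ×10⁴ cells/mL, in humidified 5% CO₂, were seeded into 96-well plates. After 24 h, medium containing compound at various concentrations was added, and cells were incubated 48 h. Controls received RPMI-1640 medium only. Viable cell number was read by MTT at 570 nm for HL-60, and by SRB at 540 nm for Bel-7402, BGC-823 and KB.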

The subject of assay [1] is KB. Description: Growth inhibition of human KB cells at 10 uM after 48 hrs by SRB assay. In kind it is functional. The settings on record: read-out: GI. An outline of the steps: as §1
For orientation: In SRB staining, fixed cells bind dye roughly in proportion to their protein.

Assay [2] deals with BGC-823. Description: Growth inhibition of human BGC823 cells at 10 uM after 48 hrs by SRB assay. The assay is classed as functional. Particulars: BGC-823, 48 h, read-out: GI. An outline of the steps: as §1
Assay [3] has as its system Bel-7402. Description: Growth inhibition of human Bel7402 cells at 10 uM after 48 hrs by SRB assay. The assay is classed as functional. Particulars: Bel-7402, 48 h, read-out: GI. The essentials:
as §1

Assay [4] relates to Bel-7402. The assay can be described thus: Antitumor activity against human Bel7402 cells after 48 hrs by SRB assay. In kind it is functional, cell-based. Particulars: Bel-7402, 48 h. An outline of the steps:
as §1

Assay [5] deals with BGC-823. The assay can be described thus: Antitumor activity against human BGC823 cells after 48 hrs by SRB assay. Particulars: BGC-823, 48 h. In kind it is functional, cell-based. The essentials: as §1
Assay [6] has as its system KB. Description: Antitumor activity against human KB cells after 48 hrs by SRB assay. The assay is classed as functional, cell-based. The essentials:
as §1

As for `O=C(N/N=C/c1ccc(-c2ccc(F)cc2)o1)c1ccccc1O`, the inhibition of growth at 10 µM in the assay with HL-60 is -2.08%; with KB [1], 84.6%; with BGC-823 [2], 71.5%; in the assay on Bel-7402 [3], 81.6%. Besides, the figures for the negative-log IC50 (pIC50) in the assay with Bel-7402 [4], in the assay on BGC-823 [5] and with KB [6] were 4.82, 5.02 and 4.41, respectively.

As for `COc1cccc2c1C(=O)c1c(O)c3c(c(O)c1C2=O)C[C@@](O)(C(=O)CO)C[C@@H]3O[C@H]1C[C@H](N)[C@H](O)[C@H](C)O1` [DOXORUBICIN], the negative logarithm of the IC50 (pIC50) with Bel-7402 [4] is 5.30; with BGC-823 [5], 5.32; in the assay on KB [6], 5.24.

`O=C(N/N=C/c1cccc(Br)c1)c1ccc(-c2ccccc2F)o1`: the inhibition of growth at 10 µM in the assay on HL-60 was found to be 27.6%; with KB [1], 26.5%; in the assay with BGC-823 [2], 43.6%; in the assay on Bel-7402 [3] it was 12.5%.

Turning to `O=C(N/N=C/c1ccc(-c2ccc(F)cc2F)o1)c1ccccc1O`, the inhibition of growth at 10 µM with HL-60 is -9.5%; in the assay on KB [1] it was 61.8%; in the assay on BGC-823 [2], 68.4%; with Bel-7402 [3], 63.4%. For the same molecule, the pIC50 with Bel-7402 [4] is 4.71; with BGC-823 [5], 4.33; in the assay on KB [6], 4.26.

Consider `O=C(N/N=C/c1ccc(-c2ccc(Cl)cc2)o1)c1ccccc1`, for which the inhibition of growth at 10 µM was 15.1% in the assay with HL-60, 3.2% with KB [1], 19.4% in the assay on BGC-823 [2] and -7.17% with Bel-7402 [3].

Take `O=C(N/N=C/c1ccccc1Cl)c1ccc(-c2ccc(F)cc2)o1`: the inhibition of growth at 10 µM is -3.22% in the assay with HL-60, 19.3% in the assay on KB [1], 32% in the assay on BGC-823 [2] and 4.81% with Bel-7402 [3].

In the case of `COc1ccccc1C(=O)N/N=C/c1ccc(-c2ccc(F)cc2F)o1`, the inhibition of growth at 10 µM stood at 7.77% with HL-60, 10.1% in the assay with KB [1], 35.9% in the assay with BGC-823 [2] and 1.69% with Bel-7402 [3].

For the molecule `O=C(N/N=C/c1ccc(-c2ccccc2F)o1)c1ccc(Cl)cc1`, the inhibition of growth at 10 µM with HL-60 stood at 6.13%; with KB [1], 4.62%; in the assay with BGC-823 [2] it was 31.5%; in the assay with Bel-7402 [3] it was 2.96%.

In the case of `O=C(N/N=C/c1ccccc1O)c1ccc(-c2ccc(F)cc2)o1`, the inhibition of growth at 10 µM in the assay on HL-60 came out at 13.1%; in the assay with KB [1], 53.9%; with BGC-823 [2] it was 74%; with Bel-7402 [3], 40%. In addition, the results for the pIC50 in the assay with Bel-7402 [4], with BGC-823 [5] and in the assay on KB [6] were 4.30, 3.74 and below 4.40, respectively.

For `O=C(N/N=C/c1ccc(-c2cccc(F)c2)o1)c1ccc(Br)cc1`, the inhibition of growth at 10 µM turned out to be 25.9% in the assay with HL-60, 26% in the assay with KB [1], 46.7% in the assay with BGC-823 [2] and 28.2% in the assay on Bel-7402 [3].

Take `O=C(N/N=C/c1ccc(Cl)cc1)c1ccc(-c2ccccc2F)o1`: the inhibition of growth at 10 µM in the assay with HL-60 turned out to be 6.49%; in the assay on KB [1] it was 11.3%; in the assay with BGC-823 [2], 32.6%; with Bel-7402 [3], 16.9%.

For `COc1ccccc1/C=N/NC(=O)c1ccc(-c2ccc(F)cc2F)o1`, the inhibition of growth at 10 µM was found to be 27.4% in the assay with HL-60, 59.5% in the assay on KB [1], 66.8% with BGC-823 [2] and 53.1% in the assay on Bel-7402 [3]. Further, the pIC50 was 4.61 in the assay on Bel-7402 [4], 4.09 with BGC-823 [5] and below 4.40 with KB [6].

For the molecule `O=C(N/N=C/c1ccc(O)cc1)c1ccc(-c2ccc(F)cc2)o1`, the inhibition of growth at 10 µM with HL-60 came to 1.07%; in the assay on KB [1] it was 11%; in the assay on BGC-823 [2], 46.3%; with Bel-7402 [3], 10.6%.

With `Cc1cccc(/C=N/NC(=O)c2ccc(-c3ccccc3[N+](=O)[O-])o2)c1`, the inhibition of growth at 10 µM with HL-60 was 9.54%; in the assay on KB [1], 10.3%; in the assay on BGC-823 [2] it was 31.4%; with Bel-7402 [3], 6.66%.

Turning to `O=C(N/N=C/c1ccccc1O)c1ccc(-c2ccc(F)cc2F)o1`, the inhibition of growth at 10 µM in the assay with HL-60 worked out at 43.1%; in the assay on KB [1], 75.2%; in the assay on BGC-823 [2] it was 79.1%; in the assay with Bel-7402 [3] it was 91.8%. In addition, the negative logarithm of the IC50 (pIC50) in the assay on Bel-7402 [4] was 5.08; in the assay with BGC-823 [5], 5.02; with KB [6], below 4.40.

In the case of `O=C(N/N=C/c1ccccc1)c1ccc(-c2ccc(Cl)cc2)o1`, the inhibition of growth at 10 µM in the assay on HL-60 turned out to be 25.8%; in the assay on KB [1], 17%; in the assay on BGC-823 [2] it was 33.7%; with Bel-7402 [3] it was 2.28%.

Regarding `Cc1cccc(C(=O)N/N=C/c2ccc(-c3ccccc3[N+](=O)[O-])o2)c1`, the inhibition of growth at 10 µM with HL-60 was 6.25%; with KB [1] it was 5.9%; with BGC-823 [2], 36.1%; with Bel-7402 [3] it was 5.67%.
